# Measurements from different studies.
# pIC50: −log10 of the molar value.
Structure (SMILES),target or system,assay,test system,conditions,endpoint,result
CC(C)C[C@H](NC(=O)OCc1ccccc1)C(=O)N[C@@H](Cc1c[nH]c2ccccc12)C(=O)N[C@@H](CC(C)C)C(=O)C(=O)Nc1ccccc1,RPMI-8226,"cell growth or viability, MTS",,72 h,pIC50,6.50
CS(=O)(=O)c1ccc([C@@H](O)[C@@H](CF)NC(=O)C(Cl)Cl)cc1,Salmonella enterica,microbial growth,CHOLERAESUIS,"20 h, pH 5.5",MIC,4 µg/mL
CC[C@H]1OC(=O)[C@H](C)[C@@H](O[C@H]2C[C@@](C)(OC)[C@@H](O)[C@H](C)O2)[C@H](C)[C@@H](O[C@@H]2O[C@H](C)C[C@H](N(C)C)[C@H]2O)[C@](C)(O)C[C@@H](C)C(=O)[C@H](C)[C@@H](O)[C@]1(C)O,Bacillus cereus,microbial growth,,,MIC,3.13 µM
COc1ccc(Cc2cc(C)cc(=O)n2O)cc1,Cryptococcus gattii,microbial growth,,,MIC80,2.3 µM
CC1=CC(=O)[C@H]2O[C@]1(C)O[C@H]([C@H](C)/C=C(C)/C=C/C(O)=C1/C(=O)CNC1=O)[C@H]2C,Bacillus cereus,microbial growth,,,MIC,25 µM
COc1ccc(C[C@H](NC(=O)[C@H](C)NC(=O)CN2CCOCC2)C(=O)N[C@@H](Cc2ccccc2)C(=O)[C@@]2(C)CO2)cc1,RPMI-8226,"cell growth or viability, MTS",,72 h,pIC50,6.67
O=c1[nH]cc(F)c(=O)[nH]1,Shigella dysenteriae,"microbial killing, broth dilution",,48 h,MBC,8 µg/mL
CCCCCCCCCCCC(=O)OC[C@H]1O[C@@H](n2cc(C)c(=O)[nH]c2=O)C[C@@H]1O,Bacillus cereus,"microbial growth, broth dilution",,,MIC,4 µg/mL
COc1cc(Cc2cnc(N)nc2N)cc(OC)c1OC,Shigella dysenteriae,"microbial killing, broth dilution",,48 h,MBC,32 µg/mL
Cc1cc(Cc2ccc(Cl)cc2)n(O)c(=O)c1,Cryptococcus gattii,microbial growth,,,MIC80,3 µM
CC(C)C[C@H](NC(=O)[C@H](Cc1c[nH]c2ccccc12)NC(=O)[C@H](C)NC(=O)OCc1ccccc1)C(=O)C(=O)Nc1ccccc1,RPMI-8226,"cell growth or viability, MTS",,72 h,pIC50,6.12
C=C(C)[C@H]1Cc2c(ccc3c2O[C@@H]2COc4cc(OC)c(OC)cc4[C@@H]2C3=O)O1,ReNcell VM,"cell growth or viability, imaging",,24 h,pIC50,~6.55
CO/N=C(\C(=O)N[C@@H]1C(=O)N2C(C(=O)O)=C(CSC(=O)c3ccco3)CS[C@H]12)c1csc(N)n1,Salmonella enterica,microbial growth,CHOLERAESUIS,"20 h, pH 5.5",MIC,1 µg/mL
Cc1cc(CC2CCCCC2)n(O)c(=O)c1,Cryptococcus gattii,microbial growth,,,MIC80,1.7 µM
CO/N=C(\C(=O)N[C@@H]1C(=O)N2C(C(=O)O)=C(CSc3nc(=O)c(=O)[nH]n3C)CS[C@H]12)c1csc(N)n1,Salmonella enterica,microbial growth,CHOLERAESUIS,"20 h, pH 7",MIC,0.0625 µg/mL
CCCCCCCCCCCC(=O)OC[C@H]1O[C@@H](n2cc(C)c(=O)[nH]c2=O)C[C@@H]1OC(=O)c1ccc(C(C)(C)C)cc1,Bacillus cereus,"microbial killing, broth dilution",,,MBC,8 µg/mL
CCC1(c2ccc(N)cc2)CCC(=O)NC1=O (centres unmarked),OVCAR-3,"cell growth or viability, CCK-8",,48 h,pIC50,< 4.30
CC1=NN(CNc2ccccn2)C(=O)C1=NNn1c(-c2ccccc2)nc2ccccc2c1=O,Salmonella enterica,"microbial growth, broth dilution",PARATYPHI,24 h,MIC,55.2 µM
O=c1c(O)c(-c2ccc(O)c(O)c2)oc2cc(O)cc(O)c12,Salmonella enterica,microbial growth,TYPHI,,pIC50,4.10
O=c1cccc(C2CCCCC2)n1O,Cryptococcus gattii,microbial growth,,,MIC80,1.7 µM
CC(/C=C/C(O)=C1/C(=O)CNC1=O)=C\[C@@H](C)[C@H]1O[C@@]2(C)O[C@H](C(=O)[C@@H]3O[C@@]32C)[C@@H]1C,Bacillus cereus,microbial growth,,,MIC,6.25 µM
O=C(N[C@H](CO)[C@H](O)c1ccc([N+](=O)[O-])cc1)C(Cl)Cl,Salmonella enterica,microbial growth,CHOLERAESUIS,"20 h, pH 7.2",MIC,4 µg/mL
O=C1NN=C(N=Cc2ccc(O)c(O)c2)C1=NNn1c(-c2ccccc2)nc2ccccc2c1=O,Salmonella enterica,"microbial growth, broth dilution",PARATYPHI,24 h,MIC,53.5 µM
